The values that follow come from ChEMBL document CHEMBL1914406, “Inhibitory effect of novel 5-O-acyl juglones on mammalian DNA polymerase activity, cancer cell growth and inflammatory response” (Bioorg Med Chem, 2011).

One data set deals with Deoxyribonuclease-1 (Bos taurus, UniProt P00639). As to the kind of experiment: Inhibition of bovine deoxyribonuclease I by agarose gel electrophoresis.
A short description of data set [1]: Inhibition of human DNA polymerase epsilon using poly(dA)/oligo(dT)18 (A/T = 2/1) and dTTP as the DNA template-primer and nucleotide substrate after 60 mins. Put shortly: (§1)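 Compound in DMSO, sonicated 30 s. Premixed 0 °C, 10 min with enzyme (0.05 units) in 50 mM Tris-HCl pH 7.5, 1 mM DTT, 50% glycerol, 0.1 mM EDTA, then added to standard reaction mixture. Template-primers: poly(dA)/oligo(dT)18 (2/1) for pols, oligo(dT)18 for TdT, poly(rA)/oligo(dT)18 for HIV-1 RT, with [3H]dTTP. 60 min at 37 °C (Taq 74 °C). Activity relative to no-inhibitor control; mean ± SE of three experiments.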

In another data set the target is DNA polymerase kappa (Homo sapiens, UniProt Q9UBT6). As to the kind of experiment: Inhibition of C-terminal His6-tagged human DNA polymerase kappa (amino acids 1 to 560) using poly(dA)/oligo(dT)18 (A/T = 2/1) and dTTP as the DNA template-primer and nucleotide substrate after 60 mins. The method in brief: as §1
The target in data set [2] is T1, DNA polymerase lambda (Homo sapiens) (UniProt Q9UGP5).
T1 sequence (whole entry): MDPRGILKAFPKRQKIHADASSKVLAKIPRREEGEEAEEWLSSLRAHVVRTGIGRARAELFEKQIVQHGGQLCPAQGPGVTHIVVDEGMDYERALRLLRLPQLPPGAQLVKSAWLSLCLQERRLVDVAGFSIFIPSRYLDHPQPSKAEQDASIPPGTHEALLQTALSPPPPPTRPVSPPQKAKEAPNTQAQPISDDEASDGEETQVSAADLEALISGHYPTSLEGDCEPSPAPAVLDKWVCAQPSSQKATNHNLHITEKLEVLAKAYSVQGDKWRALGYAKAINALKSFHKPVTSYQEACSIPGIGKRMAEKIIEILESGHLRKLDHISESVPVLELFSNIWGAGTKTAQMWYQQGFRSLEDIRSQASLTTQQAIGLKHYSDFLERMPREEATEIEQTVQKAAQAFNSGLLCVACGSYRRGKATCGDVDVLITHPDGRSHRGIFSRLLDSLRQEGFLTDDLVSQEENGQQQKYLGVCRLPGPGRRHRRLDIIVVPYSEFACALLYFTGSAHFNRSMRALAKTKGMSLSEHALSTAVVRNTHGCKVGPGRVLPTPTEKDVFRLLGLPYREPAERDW
As to the kind of experiment: Inhibition of recombinant His-tagged human DNA polymerase lambda using bovine deoxyribonuclease 1-treated DNA and dNTP as the DNA template-primer and nucleotide substrate at 10 uM after 60 mins.

For another data set, the target named is DNA polymerase eta (Homo sapiens, UniProt Q9Y253). As to the kind of experiment: Inhibition of C-terminal His6-tagged human DNA polymerase eta (amino acids 1 to 511) using poly(dA)/oligo(dT)18 (A/T = 2/1) and dTTP as the DNA template-primer and nucleotide substrate after 60 mins. Put shortly:
as §1

For data set [3], the target named is T2, DNA polymerase kappa (Homo sapiens) (UniProt Q9UBT6).
T2 sequence (whole entry): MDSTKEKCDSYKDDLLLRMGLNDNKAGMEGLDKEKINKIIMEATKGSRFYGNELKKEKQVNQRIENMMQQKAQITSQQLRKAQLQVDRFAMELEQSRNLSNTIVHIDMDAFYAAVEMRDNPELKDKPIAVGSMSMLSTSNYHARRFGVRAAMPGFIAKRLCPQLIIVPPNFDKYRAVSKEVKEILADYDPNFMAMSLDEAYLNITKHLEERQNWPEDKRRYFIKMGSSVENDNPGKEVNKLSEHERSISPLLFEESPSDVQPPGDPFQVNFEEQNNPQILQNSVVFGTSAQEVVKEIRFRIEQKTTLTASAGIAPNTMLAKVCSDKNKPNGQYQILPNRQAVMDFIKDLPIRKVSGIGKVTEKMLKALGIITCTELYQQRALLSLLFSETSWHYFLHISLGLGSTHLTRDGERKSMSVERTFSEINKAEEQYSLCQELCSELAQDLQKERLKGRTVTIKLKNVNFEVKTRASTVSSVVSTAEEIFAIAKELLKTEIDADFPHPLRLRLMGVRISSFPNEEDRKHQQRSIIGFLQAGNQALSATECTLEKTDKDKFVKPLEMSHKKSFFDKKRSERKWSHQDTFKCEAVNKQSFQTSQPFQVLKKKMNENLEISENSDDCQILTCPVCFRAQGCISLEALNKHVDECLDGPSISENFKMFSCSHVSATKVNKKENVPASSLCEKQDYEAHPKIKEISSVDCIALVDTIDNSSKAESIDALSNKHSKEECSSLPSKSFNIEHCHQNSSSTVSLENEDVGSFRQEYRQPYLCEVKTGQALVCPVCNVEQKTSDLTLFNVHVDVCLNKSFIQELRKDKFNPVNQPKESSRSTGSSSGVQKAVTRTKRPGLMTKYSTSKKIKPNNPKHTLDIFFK
Nature of the data set: Inhibition of C-terminal His6-tagged human DNA polymerase kappa (amino acids 1 to 560) using poly(dA)/oligo(dT)18 (A/T = 2/1) and dTTP as the DNA template-primer and nucleotide substrate at 10 uM after 60 mins.

A short description of data set [4]: Inhibition of rice DNA polymerase lambda using poly(dA)/oligo(dT)18 (A/T = 2/1) and dTTP as the DNA template-primer and nucleotide substrate after 60 mins. More on the design: species or system Oryza sativa. The method in brief:
as §1

The species named for the next data set is Homo sapiens. As to the kind of experiment: Inhibition of histidine-tagged human DNA polymerase gamma using bovine deoxyribonuclease 1-treated DNA and dNTP as the DNA template-primer and nucleotide substrate at 10 uM after 60 mins.
The nature of data set [5]: Inhibition of Escherichia coli DNA polymerase 1 Klenow fragment using poly(dA)/oligo(dT)18 (A/T = 2/1) and dTTP as the DNA template-primer and nucleotide substrate after 60 mins. Put shortly: as §1
Data set [6] concerns the target DNA polymerase I, thermostable (Thermus aquaticus, UniProt P19821). Nature of the data set: Inhibition of Taq polymerase using poly(dA)/oligo(dT)18 (A/T = 2/1) and dTTP as the DNA template-primer and nucleotide substrate at 74 degree C after 60 mins. Put shortly: as §1
In the next data set the target is DNA polymerase lambda (Homo sapiens, UniProt Q9UGP5). As to the kind of experiment: Inhibition of His-tagged human DNA polymerase lambda using poly(dA)/oligo(dT)18 (A/T = 2/1) and dTTP as the DNA template-primer and nucleotide substrate after 60 mins. The method in brief:
as §1

Data set [7] has as its target DNA-directed DNA polymerase (Enterobacteria phage T4, UniProt P04415). As to the kind of experiment: Inhibition of T4 pol using poly(dA)/oligo(dT)18 (A/T = 2/1) and dTTP as the DNA template-primer and nucleotide substrate after 60 mins. More on the design: species or system Tequatrovirus T4. The method in brief:
as §1

A further data set deals with RAW264.7. Nature of the data set: Cytotoxicity against mouse RAW264.7 cells at 5 uM. It counts as cell-based. The following applies: raw264.7, 5 µM.
Data set [8] in a line: Cytotoxicity against mouse RAW264.7 cells. It counts as cell-based. As to conditions: read-out: LD50 (the source's name).
The target in another data set is DNA polymerase beta (Rattus norvegicus, UniProt P06766). Nature of the data set: Inhibition of rat pol beta using poly(dA)/oligo(dT)18 (A/T = 2/1) and dTTP as the DNA template-primer and nucleotide substrate after 60 mins. The method in brief:
as §1

pIC50: −log10 of the molar value. Activity calls are given as the source filed them. The calls are words filed in the database; no cut-off is given here.

Deoxyribonuclease-1, sequence (P00639 whole entry): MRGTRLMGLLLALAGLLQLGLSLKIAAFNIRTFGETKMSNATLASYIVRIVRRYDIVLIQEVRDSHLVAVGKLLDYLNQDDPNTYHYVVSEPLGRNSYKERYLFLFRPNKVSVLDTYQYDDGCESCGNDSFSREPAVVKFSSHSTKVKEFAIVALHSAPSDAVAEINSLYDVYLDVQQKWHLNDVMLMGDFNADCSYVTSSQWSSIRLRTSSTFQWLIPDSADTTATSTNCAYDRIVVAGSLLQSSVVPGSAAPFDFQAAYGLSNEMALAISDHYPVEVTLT
DNA-directed DNA polymerase, sequence (P04415 whole entry): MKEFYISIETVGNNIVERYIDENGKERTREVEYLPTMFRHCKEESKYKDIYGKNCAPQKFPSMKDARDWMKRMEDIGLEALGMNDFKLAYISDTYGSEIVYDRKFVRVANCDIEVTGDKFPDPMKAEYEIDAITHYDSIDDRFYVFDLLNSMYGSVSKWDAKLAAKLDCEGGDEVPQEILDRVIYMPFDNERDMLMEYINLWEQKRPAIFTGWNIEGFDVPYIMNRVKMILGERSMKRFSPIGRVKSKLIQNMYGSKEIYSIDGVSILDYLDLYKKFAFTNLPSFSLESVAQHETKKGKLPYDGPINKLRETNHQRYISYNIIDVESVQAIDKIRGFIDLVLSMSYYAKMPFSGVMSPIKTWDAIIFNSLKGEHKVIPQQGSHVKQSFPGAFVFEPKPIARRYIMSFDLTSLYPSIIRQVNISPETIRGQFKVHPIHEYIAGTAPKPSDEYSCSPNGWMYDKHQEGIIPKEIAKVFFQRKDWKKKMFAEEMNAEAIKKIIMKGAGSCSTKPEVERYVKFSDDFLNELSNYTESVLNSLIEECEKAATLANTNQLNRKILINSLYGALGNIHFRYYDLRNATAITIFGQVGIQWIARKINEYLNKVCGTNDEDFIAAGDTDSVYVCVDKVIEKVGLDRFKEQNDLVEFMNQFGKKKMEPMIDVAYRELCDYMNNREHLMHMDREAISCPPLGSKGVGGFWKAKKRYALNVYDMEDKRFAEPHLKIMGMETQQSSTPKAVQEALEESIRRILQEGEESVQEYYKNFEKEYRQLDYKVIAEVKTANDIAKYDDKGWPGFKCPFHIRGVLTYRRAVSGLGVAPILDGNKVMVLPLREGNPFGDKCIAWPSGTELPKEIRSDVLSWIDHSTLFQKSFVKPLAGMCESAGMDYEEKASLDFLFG
DNA polymerase I, thermostable, sequence (P19821 whole entry): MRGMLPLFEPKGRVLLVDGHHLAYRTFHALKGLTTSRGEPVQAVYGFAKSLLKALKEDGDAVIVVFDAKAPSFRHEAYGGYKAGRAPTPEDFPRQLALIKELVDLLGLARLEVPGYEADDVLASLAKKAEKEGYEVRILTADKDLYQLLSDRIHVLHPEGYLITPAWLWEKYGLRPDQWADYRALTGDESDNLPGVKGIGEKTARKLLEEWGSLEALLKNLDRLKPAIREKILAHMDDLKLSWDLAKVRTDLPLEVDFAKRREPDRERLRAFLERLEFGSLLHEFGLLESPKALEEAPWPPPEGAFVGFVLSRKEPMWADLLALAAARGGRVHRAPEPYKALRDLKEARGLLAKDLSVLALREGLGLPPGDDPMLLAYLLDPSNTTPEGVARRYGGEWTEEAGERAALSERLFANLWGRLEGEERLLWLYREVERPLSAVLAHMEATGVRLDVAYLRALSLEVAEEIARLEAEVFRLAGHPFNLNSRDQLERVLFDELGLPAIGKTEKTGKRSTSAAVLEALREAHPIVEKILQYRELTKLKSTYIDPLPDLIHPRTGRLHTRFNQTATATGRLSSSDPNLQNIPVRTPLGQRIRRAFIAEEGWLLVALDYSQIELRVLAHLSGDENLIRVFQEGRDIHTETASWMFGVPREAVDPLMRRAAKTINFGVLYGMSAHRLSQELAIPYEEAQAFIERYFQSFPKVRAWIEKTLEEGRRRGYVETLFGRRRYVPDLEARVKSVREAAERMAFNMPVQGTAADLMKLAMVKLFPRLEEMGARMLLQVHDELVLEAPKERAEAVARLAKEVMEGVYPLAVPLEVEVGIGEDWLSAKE
DNA polymerase eta, sequence (Q9Y253 whole entry, the tested form may be a part): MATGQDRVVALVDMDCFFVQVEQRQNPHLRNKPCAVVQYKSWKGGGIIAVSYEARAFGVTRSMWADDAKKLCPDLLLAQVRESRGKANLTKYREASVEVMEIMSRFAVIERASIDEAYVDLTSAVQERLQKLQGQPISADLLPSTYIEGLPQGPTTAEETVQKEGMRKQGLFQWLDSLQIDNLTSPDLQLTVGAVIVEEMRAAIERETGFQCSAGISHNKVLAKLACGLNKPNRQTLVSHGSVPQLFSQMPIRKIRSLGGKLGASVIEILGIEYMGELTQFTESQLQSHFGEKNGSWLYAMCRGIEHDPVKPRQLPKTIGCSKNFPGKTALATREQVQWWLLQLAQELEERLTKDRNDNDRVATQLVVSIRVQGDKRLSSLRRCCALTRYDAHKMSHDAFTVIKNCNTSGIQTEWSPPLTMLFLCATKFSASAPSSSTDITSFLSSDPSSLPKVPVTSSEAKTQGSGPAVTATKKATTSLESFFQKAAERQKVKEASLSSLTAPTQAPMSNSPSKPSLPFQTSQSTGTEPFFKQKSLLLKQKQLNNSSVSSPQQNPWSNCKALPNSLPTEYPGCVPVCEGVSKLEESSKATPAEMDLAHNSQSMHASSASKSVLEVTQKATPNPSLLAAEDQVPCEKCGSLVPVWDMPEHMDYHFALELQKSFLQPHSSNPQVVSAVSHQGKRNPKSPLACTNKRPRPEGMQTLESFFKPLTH

As to `CCCCCCCC/C=C\CCCCCCCC(=O)Oc1cccc2c1C(=O)C=CC2=O`, the pIC50 on Deoxyribonuclease-1 was less than 4.00; in [1] it was 6.15; against DNA polymerase kappa, 5.09; against DNA polymerase eta it was 5.08; in [4], less than 3.70; in data set [5], less than 4.00. The pIC50 in data set [6] is less than 4.00; against DNA polymerase lambda it was 4.99; in data set [7] it was less than 4.00; at DNA polymerase beta, 4.94. In addition, the inhibition entry (in data set [2]; in data set [3]; in the data set listed under Homo sapiens) was “Active” throughout. Moreover, in the data set on RAW264.7, the Activity result is on record as “Non-toxic”. For the same compound, the CC50 in data set [8] is more than 10 µM.
Take `CCCCCCCCCCCC(=O)Oc1cccc2c1C(=O)C=CC2=O`: the pIC50 was less than 4.00 against Deoxyribonuclease-1; 5.18 in data set [1]; 5.17 against DNA polymerase kappa; 5.16 against DNA polymerase eta; less than 4.00 in data set [4]; less than 4.00 in [5]. Further, the pIC50 is less than 4.00 in [6], 5.15 against DNA polymerase lambda, less than 4.00 in data set [7] and 5.12 against DNA polymerase beta. Moreover, the inhibition result (in data set [2]; in data set [3]; in the data set filed under Homo sapiens) was “Active” in each case. The Activity result in the data set with RAW264.7 is “Non-toxic”. The CC50 in [8] is more than 10 µM.
